Drawing on ChEMBL document CHEMBL1137020, “Role of the rapA gene in controlling antibiotic resistance of Escherichia coli biofilms” (2007), this text covers Activity and MIC for four molecules.

The test system of test [1] is Escherichia coli. Kind of test: Antimicrobial activity against Escherichia coli isolate AMG1 24 hrs biofilms after 24 hrs relative to control. Type of test: functional. In outline:
(§1)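 Microtiter plate biofilms grown 24 h, then exposed 24 h to a range of norfloxacin concentrations. Survival counted as CFU and expressed as percent of 10^8 CFU/ml for each strain.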

For test [2], the system named is Escherichia coli. Kind of test: Antimicrobial activity against kanamycin-resistant Escherichia coli K-12 M2 W3110 deltayhcQ mutant 24 hrs biolflim at 350 ug/ml after 1 hr using BacLight staining. Type of test: functional. In outline: (§2)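 Biofilms grown 24 h in Plexiglas flow cells on M9-Casamino Acid medium under flow. Penicillin G 350 μg/ml in flowing medium for 1 h; controls kept on medium alone. LIVE/DEAD BacLight (Syto9/propidium iodide) injected, flow halted 5 min, then rinsed. CSLM images thresholded. Survival taken as green/(red+green) fluorescence relative to untreated controls.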

The test system of test [3] is Escherichia coli. As to the kind of experiment: Antimicrobial activity against tetracycline-resistant Escherichia coli U1 rapA mutant grown as biofilms after 24 hrs by spectrophotometric method. Type of test: functional. As to conditions: U1, 24 h. The method in brief: (§3)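 Wells with 100 and 200 μl LB inoculated to OD600 0.06 and grown 24 h at 37°C without shaking. Medium then replaced with LB containing penicillin G (0–250 μg/ml) for 24 h, and growth read by OD. MIC for planktonic cells and MICadh for biofilm taken as the concentration giving 50% growth reduction versus unexposed control. Biofilm contribution derived from the 100/200 μl OD relation.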

In test [4] the test system is Escherichia coli. Kind of test: Antimicrobial activity against Escherichia coli AMG1 isolate 24 hrs flow cell-generated biofilms using BacLight staining by CSLM. Type of test: functional, organism-based. In outline:
(§4)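 Penicillin G 350 μg/ml was given in flowing medium for 1 h, with controls kept on antibiotic-free flow. LIVE/DEAD BacLight was stopped in place for 5 min and then rinsed. CSLM green/(red+green) integrated intensity, thresholded, gave percent survival versus untreated controls.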

The test system of test [5] is Escherichia coli. Kind of test: Antimicrobial activity against tetracycline-resistant Escherichia coli U1 rapA mutant grown as planktonic cells after 24 hrs by spectrophotometric method. In kind it is functional. The note with it: U1, 24 h. The method in brief:
as §3

In test [6] the test system is Escherichia coli. Kind of test: Antimicrobial activity against kanamycin-resistant Escherichia coli U6 deltayhcQ mutant 24 hrs biofilms at 350 ug/ml after 1 hr by microtiter plate count method. In kind it is functional. The method in brief:
(§5)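 Biofilms grown 24 h in microtiter plate wells, then exposed to penicillin G at 350 μg/ml for 1 h. Viability by plate count (CFU) against untreated controls. At least three independent determinations, mean ±1 SD. Strain differences tested by Student's two-tailed t test.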

In test [7] the test system is Escherichia coli. Kind of test: Antimicrobial activity against Escherichia coli isolate AMG1 24 hrs biofilms at 350 ug/ml after 1 hr by microtiter plate count method. Type of test: functional. In outline:
(§6)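 Biofilms were grown 24 h in microtiter plate wells and exposed to penicillin G at 350 μg/ml for 1 h. Viability was counted by CFU plating and compared with untreated control biofilms grown identically. Values are averages of at least three independent determinations ±1 standard deviation. Strain differences were tested by two-tailed Student's t test.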

Test [8] concerns Escherichia coli. Kind of test: Antimicrobial activity against wild type Escherichia coli K-12 flow cell-generated 24 hrs biofilms at 350 ug/ml after 1 hr using BacLight staining by CSLM. Type of test: functional. In outline: as §4
For test [9], the system named is Escherichia coli. As to the kind of experiment: Antimicrobial activity against tetracycline-resistant Escherichia coli U1 rapA mutant nylon membrane cultivated 24 hrs biofilms at 350 ug/ml after 1 hr. Type of test: functional. In outline: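 Nylon membranes (1×1 cm) in LB inoculated at OD600 0.1 and grown 24 h at 37°C. Medium replaced with LB ± penicillin G 350 μg/ml for 1 h. Membranes rinsed and vortexed 2 min in M9 salts, then diluted and plated in quadruplicate on LB agar for CFU.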

Test [10] concerns Escherichia coli. Kind of test: Antimicrobial activity against tetracycline-resistant Escherichia coli U1 rapA mutant 24 hrs biofilms assessed as viability at 350 ug/ml after 1 hr by microtiter plate count method. In kind it is functional. In outline:
as §5

Test [11] has as its system Escherichia coli. As to the kind of experiment: Antimicrobial activity against kanamycin-resistant Escherichia coli K-12 M1 W3110 deltarapA mutant 24 hrs biolflim at 350 ug/ml after 1 hr by microtiter plate count method. In kind it is functional, organism-based. The method in brief:
as §5

Test [12] has as its system Escherichia coli. Kind of test: Antimicrobial activity against kanamycin-resistant Escherichia coli K-12 M1 W3110 deltarapA mutant flow cell-generated 24 hrs biofilms at 350 ug/ml after 1 hr using BacLight staining by CSLM. In kind it is functional. In outline:
as §2

Test [13] deals with Escherichia coli. As to the kind of experiment: Antimicrobial activity against wild type Escherichia coli isolate AMG1 grown as planktonic cells after 24 hrs by spectrophotometric method. As to conditions: AMG1, 24 h. Type of test: functional. In outline:
as §3

In test [14] the test system is Escherichia coli. As to the kind of experiment: Antimicrobial activity against tetracycline-resistant Escherichia coli U1 rapA mutant flow cell-generated 24 hrs biofilms using BacLight staining by CSLM. Type of test: functional, organism-based. In outline:
as §2

For test [15], the system named is Escherichia coli. Kind of test: Antimicrobial activity against wild type Escherichia coli isolate AMG1 grown as biofilms after 24 hrs by spectrophotometric method. In kind it is functional. As to conditions: AMG1, 24 h. In outline: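 Triplicate microtiter wells held 100 and 200 μl LB, inoculated at OD600 0.06 and grown 24 h at 37°C without shaking. Liquid was replaced with LB containing penicillin G at 0–250 μg/ml, and growth was read by plate reader 24 h later. The biofilm contribution came from an equation correlating the two volumes' OD. MICadh is the concentration giving 50% growth reduction versus unexposed control.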

Test [16] concerns Escherichia coli. Kind of test: Antimicrobial activity against wild type Escherichia coli K-12 24 hrs biolflim at 350 ug/ml after 1 hr by microtiter plate count method. Type of test: functional, organism-based. In outline: as §6
Test [17] relates to Escherichia coli. Kind of test: Antimicrobial activity against Escherichia coli isolate AMG1 24 hrs biofilms at 0.03 ug/ml to 0.12 ug/ml after 24 hrs by microtiter plate count method. In kind it is functional, organism-based. In outline: as §1

≈ marks a conversion by molar mass, not a printed value. Calls of active or inactive are those of the source.

Molecule `O=C(N[C@H](CO)[C@H](O)c1ccc([N+](=O)[O-])cc1)C(Cl)Cl` [CHLORAMPHENICOL] gave an Activity in the test on Escherichia coli [1] of 40%.
Consider `CC1(C)S[C@@H]2[C@H](NC(=O)Cc3ccccc3)C(=O)N2[C@H]1C(=O)O` [PENICILLIN G], for which the Activity with Escherichia coli [2] is reported as 31%; with Escherichia coli [6], 55%; in the test with Escherichia coli [7] it was 35%; in the test with Escherichia coli [8], 22%; in the test on Escherichia coli [9], 30%; in the test on Escherichia coli [10], 71%. The same molecule displayed an Activity with Escherichia coli [12] of 71%. Also, the MIC in the test on Escherichia coli [3] was 125 µg/mL (≈ 374 µM); in the test on Escherichia coli [5], 50 µg/mL (≈ 150 µM); with Escherichia coli [13] it was 50 µg/mL (≈ 150 µM); in the test on Escherichia coli [15], 250 µg/mL (≈ 748 µM). Further, in the test on Escherichia coli [4], the outcome was inactive. For the same molecule, the outcome in the test on Escherichia coli [11], in the test on Escherichia coli [14] and in the test on Escherichia coli [16] was Active.
Turning to GENTAMICIN, in the test with Escherichia coli [1], the Activity came to 40%.
`CCn1cc(C(=O)O)c(=O)c2cc(F)c(N3CCNCC3)cc21`: the result with Escherichia coli [17] was Active.
